According to ChEMBL document CHEMBL3758077, “Discovery of New Acid Ceramidase-Targeted Acyclic 5-Alkynyl and 5-Heteroaryl Uracil Nucleosides” (ACS Med Chem Lett, 2015):
Active and inactive are the calls of the source. No cut-off for these calls is given here.

What was measured:
MCF7 [1] = assay: Induction of apoptosis in human MCF7 cells assessed as late apoptotic cells at IC50 after 48 hrs by annexinV/propidium iodide staining based fluorescence analysis (reference value: 27.7 %); format: functional
MCF7 [2] = assay: Antiproliferative activity against human MCF7 cells after 72 hrs by MTT assay; format: functional, cell-based; details: MCF7, 72 h
Outline: (§1)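 Cells grown in vitro with test agent; growth inhibition read by MTT assay; IC50 taken as concentration inhibiting tumor cell proliferation by 50%.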

BJ = assay: Antiproliferative activity against human BJ cells after 72 hrs by MTT assay; format: cell-based; outline: as §1
MCF7 [3] = assay: Induction of apoptosis in human MCF7 cells assessed as late apoptotic cells at IC50 after 24 hrs by annexinV/propidium iodide staining based fluorescence analysis (reference value: 7.5 %); format: functional
MCF7 [4] = assay: Induction of apoptosis in human MCF7 cells assessed as necrotic cells at IC50 after 24 hrs by annexinV/propidium iodide staining based fluorescence analysis (reference value: 9.4 %); format: functional
[5] = Antiproliferative activity against human SW620 cells after 72 hrs by MTT assay; format: functional, cell-based; details: SW-620, 72 h; outline: as §1
MCF7 [6] = assay: Induction of apoptosis in human MCF7 cells assessed as early apoptotic cells at IC50 after 48 hrs by annexinV/propidium iodide staining based fluorescence analysis (reference value: 36.1 %); format: functional
MCF7 [7] = assay: Downregulation of ASAH1 expression in human MCF7 cells at IC50 after 24 hrs by western blot analysis; format: functional, cell-based
MCF7 [8] = assay: Induction of apoptosis in human MCF7 cells assessed as early apoptotic cells at IC50 after 24 hrs by annexinV/propidium iodide staining based fluorescence analysis (reference value: 8.7 %); format: functional
MCF7 [9] = assay: Effect on SK1 expression in human MCF7 cells at IC50 after 24 hrs by western blot analysis; format: functional, cell-based
MCF7 [10] = assay: Induction of apoptosis in human MCF7 cells assessed as necrotic cells at IC50 after 48 hrs by annexinV/propidium iodide staining based fluorescence analysis (reference value: 25.4 %); format: functional
HeLa = assay: Antiproliferative activity against human HeLa cells after 72 hrs by MTT assay; format: functional, cell-based; outline: as §1
[11] = molecular target: T1, 17-beta-hydroxysteroid dehydrogenase type 1 (Homo sapiens) (UniProt P14061); assay: Inhibition of 17beta-HSD1 in human MCF7 cells at 5XIC50 after 24 hrs by ELISA; format: cell-based
T1 sequence (whole entry): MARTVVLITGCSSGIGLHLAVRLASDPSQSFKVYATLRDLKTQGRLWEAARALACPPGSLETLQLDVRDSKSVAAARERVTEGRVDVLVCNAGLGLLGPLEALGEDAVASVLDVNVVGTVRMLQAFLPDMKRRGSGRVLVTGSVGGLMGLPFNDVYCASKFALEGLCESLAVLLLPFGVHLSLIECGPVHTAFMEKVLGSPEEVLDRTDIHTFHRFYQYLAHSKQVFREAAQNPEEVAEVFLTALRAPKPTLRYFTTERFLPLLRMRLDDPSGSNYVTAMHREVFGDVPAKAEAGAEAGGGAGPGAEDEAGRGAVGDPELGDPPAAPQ

[12] = molecular target: T1, 17-beta-hydroxysteroid dehydrogenase type 1 (Homo sapiens); assay: Inhibition of 17beta-HSD1 in human MCF7 cells at IC50 after 24 hrs by ELISA; format: cell-based

| SMILES | Activity (MCF7 [1]) [%] | IC50 (MCF7 [2]) [µM] | IC50 (BJ) [µM] | Activity (MCF7 [3]) [%] | Activity (MCF7 [4]) [%] | IC50 [5] [µM] | Activity (MCF7 [6]) [%] | inhibition (MCF7 [7]) | Activity (MCF7 [8]) [%] | Activity (MCF7 [9]) | Activity (MCF7 [10]) [%] | IC50 (HeLa) [µM] | inhibition [11] | inhibition [12] |
| --- | --- | --- | --- | --- | --- | --- | --- | --- | --- | --- | --- | --- | --- | --- |
| CCCCCc1ccc(C#Cc2cn(CCC(COC(C)=O)COC(C)=O)c(=O)n(C(=O)c3ccccc3)c2=O)cc1 | 24.1 | 0.1 | 17.6 | 28.3 | 34.6 | > 100 | 28.2 | Active | 41.7 | inactive | 37.9 | 79.1 | – | – |
| CCCCCC#Cc1cn(CCC(COC(C)=O)COC(C)=O)c(=O)n(C(=O)c2ccccc2)c1=O | – | 62.2 | – | – | – | 40.7 | – | – | – | – | – | 53.7 | – | – |
| CC(=O)OCC(CCn1cc(C#CC(C)(C)C)c(=O)n(C(=O)c2ccccc2)c1=O)COC(C)=O | – | 67.1 | 36.9 | – | – | > 100 | – | – | – | – | – | 71.5 | – | – |
| CC(=O)OCC(CCn1cc(C#CCCCCl)c(=O)n(C(=O)c2ccccc2)c1=O)COC(C)=O | – | 21 | – | – | – | > 100 | – | – | – | – | – | 52.8 | – | – |
| CC(=O)OCC(CCn1cc(C#CC2CC2)c(=O)n(C(=O)c2ccccc2)c1=O)COC(C)=O | 24.4 | 0.1 | 0.3 | 36.6 | 34.1 | > 100 | 20.9 | Active | 10.9 | inactive | 31.6 | > 100 | – | – |
| CCCCCc1ccc(C#Cc2cn(CCC(CO)CO)c(=O)[nH]c2=O)cc1 | – | 26.8 | – | – | – | > 100 | – | – | – | – | – | 48.2 | – | – |
| CC(=O)OCC(CCn1cc(C#Cc2cc(F)cc(F)c2)c(=O)n(C(=O)c2ccccc2)c1=O)COC(C)=O | – | 28.9 | 46.6 | – | – | > 100 | – | – | – | – | – | 64.5 | – | – |
| CC(C)(C)C#Cc1cn(CCC(CO)CO)c(=O)[nH]c1=O | – | 95.9 | 58.2 | – | – | > 100 | – | – | – | – | – | > 100 | – | – |
| CCCCCCCCC#Cc1cn(CCC(CO)CO)c(=O)[nH]c1=O | – | 40.3 | – | – | – | > 100 | – | – | – | – | – | 58.9 | – | – |
| O=c1[nH]cc(F)c(=O)[nH]1 [FLUOROURACIL] | – | 0.09 | – | – | – | 0.79 | – | – | – | – | – | > 100 | – | – |
| O=c1[nH]c(=O)n(CCC(CO)CO)cc1C#CC1CC1 | – | > 100 | – | – | – | > 100 | – | – | – | – | – | > 100 | – | – |
| O=c1[nH]c(=O)n(CCC(CO)CO)cc1-c1ccco1 | 18 | < 0.01 | 0.5 | 19.7 | 34 | > 100 | 39.3 | inactive | 20.4 | inactive | 28.7 | > 100 | inactive | inactive |
| O=c1[nH]c(=O)n(CCC(CO)CO)cc1-c1cccs1 | 22.9 | 6 | – | 33.6 | 26.2 | > 100 | 54.9 | inactive | 32.8 | inactive | 13.1 | 7.8 | Active | Active |
| CCCCCC#Cc1cn(CCC(CO)CO)c(=O)[nH]c1=O | – | 37.8 | – | – | – | > 100 | – | – | – | – | – | 76.3 | – | – |
| O=c1[nH]c(=O)n(CCC(CO)CO)cc1C#CCc1ccccc1 | – | > 100 | > 100 | – | – | 72.4 | – | – | – | – | – | 63.8 | – | – |
| CC(=O)OCC(CCn1cc(C#Cc2ccc(Br)cc2)c(=O)n(C(=O)c2ccccc2)c1=O)COC(C)=O | – | 28.9 | 37.6 | – | – | > 100 | – | – | – | – | – | 47.2 | – | – |
| CC(=O)OCC(CCn1cc(C#CCc2ccccc2)c(=O)n(C(=O)c2ccccc2)c1=O)COC(C)=O | – | 26.8 | – | – | – | 36.4 | – | – | – | – | – | 29.9 | – | – |
| CCCCCCCCC#Cc1cn(CCC(COC(C)=O)COC(C)=O)c(=O)n(C(=O)c2ccccc2)c1=O | – | 28.9 | > 100 | – | – | 65.8 | – | – | – | – | – | 32.4 | – | – |
| O=c1[nH]c(=O)n(CCC(CO)CO)cc1C#Cc1cc(F)cc(F)c1 | – | 63.1 | > 100 | – | – | > 100 | – | – | – | – | – | 31.2 | – | – |
| O=c1[nH]c(=O)n(CCC(CO)CO)cc1C#CCCCCl | – | 35.2 | – | – | – | > 100 | – | – | – | – | – | > 100 | – | – |
| O=c1[nH]c(=O)n(CCC(CO)CO)cc1C#Cc1ccc(Br)cc1 | – | 46 | > 100 | – | – | > 100 | – | – | – | – | – | 67.7 | – | – |
